Fewer inactive variants are shown than the library holds.
B1: tRNA (parent)
chain: GUUCCGUUGGCGUAAUGGUAACGCGUCUCCCUCCUAAGGAGAAGACUGCGGGUUCGAGUCCCGUACGGAACG

Variants of: B1
Test: yeast fitness relative to wild type (ratio to wild type); higher = fitter; tRNA-Arg(CCU), competitive growth, 37 C, YPD
Summary of the method: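 The tRNA-Arg(CCU) gene variants were made by chemical synthesis with a 3% per-site mutation rate at 69 sites and inserted at the native genomic locus of Saccharomyces cerevisiae. After pooling, the strains were competed in YPD at 37°C for 24 hours in six parallel replicates. Gene amplicons from the start population and each end population were read by 100-nucleotide paired-end sequencing, and Darwinian fitness relative to wild type was taken from genotype frequency changes. Genotypes needed ≥ 100 starting reads, and estimates < 0.5 were set to 0.5.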

Variant | yeast fitness
GUUCCGUUGGCGUAAUGGUAACGCGUCUCCCUCCUAUGGAGAAGACAGCGGUUUCGAGUCCCGUACGGAACG | ≤ 0.5
GUUCCGUUGGCGUAAUGGUAACGCGUCUCCCUCCUAUGGAGAAGACCGCGGGUUCGAGUCCCGUACGGAACG | 0.667
GUUCCGUUGGCGUAAUGGUAACGCGUCUCCCUCCUAUGGAGAAGACUGCGGGGUGGAGUCCAGUACGGAACG | 0.744
GUUCCGUUGGCGUAAUGGUAACGCGUCUCCCUCCUAUGGAGAAGACUGCGGGUUCGAGGUCCGUACGGAACG | ≤ 0.5
GUUCCGUUGGCGUAAUGGUAACGCGUCUCCCUCCUAAAGCGAAGACUGCGGGUUCAAGUCCCGUAUGGACCG | ≤ 0.5
GUUCCGUUGGCGUAAUGGUAACGCGUCUCCCUCCUAAAGCGAAGACUGCGGGCUCGAGUCCCGUACGGAACG | 0.538
GUUCCGUUGGCGUAAUGGUAACGCGUCUCCCUCCUAAAGUGAAGACUGCGGGUUCGAGUCCCGUACGGAACG | 0.747
GUUCCGUUGGCGUAAUGGUAACGCGUCUCCCUCCUAAAGUGAAGACUGCGGGUUCGAGUCCCGUGCGGAACG | ≤ 0.5
GUUCCGUUGGCGUAAUGGUAACGCGUCUCCCUCCUAAAGUGAAGACUGCCGGUUCGAGUGCCGUACAGACCG | ≤ 0.5
GUUCCGUUGGCGUAAUGGUAACGCGUCUCCCUCCUAAAGAGAGGACUGCGGGUUCGAGUCCCGUACGGAACG | 0.607
GUUCCGUUGGCGUAAUGGUAACGCGUCUCCCUCCUAAAGAGAGGACUGCGGGUUCGAGUCCCGUACGGACCG | 0.584
GUUCCGUUGGCGUAAUGGUAACGCGUCUCCCUCCUAAAGAGAGGAUUGUGGGUUCGAGUCCCGUACGGAACG | 0.611
GUUCCGUUGGCGUAAUGGUAACGCGUCUCCCUCCUAAAGAGAUGACUGCGGGUUCAAGUCCCAUACGGAACG | ≤ 0.5
GUUCCGUUGGCGUAAUGGUAACGCGUCUCCCUCCUAAAGAGAUGACUGCGGGUACGAGUCCCGUACGGAACG | ≤ 0.5
GUUCCGUUGGCGUAAUGGUAACGCGUCUCCCUCCUAAAGAGAAGCCUGCGGGUUCGAGUCCCGUACGGAACG | 0.818
GUUCCGUUGGCGUAAUGGUAACGCGUCUCCCUCCUAAAGAGAAGACUGCGGGUUCGAGUCCCGUCCGGAACG | 0.707
GUUCCGUUGGCGUAAUGGUAACGCGUCUCCCUCCUAAAGAGAAGACUGCGGGUUCGAGUCCCGUUCGUAACG | 0.665
GUUCCGUUGGCGUAAUGGUAACGCGUCUCCCUCCUAAAGAGAAGAAUGCGGGUUCGAGUCCCGUACGGAACG | 0.993
GUUCCGUUGGCGUAAUGGUAACGCGUCUCCCUCCUAAAGAGAAGAAUGCGGGUUCGGGUCCCGUACGGAACG | 0.769
GUUCCGUUGGCGUAAUGGUAACGCGUCUCCCUCCUAAAGAGAAGAAUGCAGGCUCGAGUCCCGUACGGAACG | 0.596
GUUCCGUUGGCGUAAUGGUAACGCGUCUCCCUCCUAAAGAGAAGAUUGCGGGUUCGAGUCCCGUACGGAACG | 0.798
GUUCCGUUGGCGUAAUGGUAACGCGUCUCCCUCCUAAAGAGAAGACUGUGCGUUCGAGUCCCGUACGGAACG | ≤ 0.5
GUUCCGUUGGCGUAAUGGUAACGCGUCUCCCUCCUAAAGAGAAGACUGCGGGUUAGAGUCCCGUACGAAACG | ≤ 0.5
GUUCCGUUGGCGUAAUGGUAACGCGUCUCCCUCCUAAAGAGAAGACUGCGGGUUGGAGUCCCGUACGGAACG | 0.564
GUUCCGUUGGCGUAAUGGUAACGCGUCUCCCUCCUAAAGAGAAGACUGCGGGUUUGAGUCCCGUACGGAACG | 0.849

Variant | yeast fitness
GUUCCGUUGGCGUAAUGGUAACGCGUCUCCCUCCUAAAGAGAAGACUGCGGGUUCGAGUUCCGUACGGAACG | 0.831
GUUCCGUUGGCGUAAUGGUAACGCGUCUCCCUCCUAAAGAGAAGACUGCGGGUUCGAGUCACGUACGGAACG | 0.646
GUUCCGUUGGCGUAAUGGUAACGCGUCUCCCUCCUAAAGAGAAGACUGCGGGUUCGAGUCACGUUCGGAACG | ≤ 0.5
GUUCCGUUGGCGUAAUGGUAACGCGUCUCCCUCCUAAAGAGAAGACUGCGGGUUCGAGUCCAGUACGGAACG | 0.742
GUUCCGUUGGCGUAAUGGUAACGCGUCUCCCUCCUAAAGAGAAGACUGCGGGUUCGAGUCCGGUACGGAACG | 0.648
GUUCCGUUGGCGUAAUGGUAACGCGUCUCCCUCCUAAAGAGAAGACUGCGGGUUCGAGUCCGGUACGGAUCG | ≤ 0.5
GUUCCGUUGGCGUAAUGGUAACGCGUCUCCCUCCUAAAGAGAAGACUGCGGGUUCGAGUCCUGUACGGCACG | 0.717
GUUCCGUUGGCGUAAUGGUAACGCGUCUCCCUCCUAAAGACAAGACUGCGGGUUCGAGUCCCGUACGGAACG | 0.659
GUUCCGUUGGCGUAAUGGUAACGCGUCUCCCUCCUAAAGAGAACACGGCGGGUUCGAGUCCCGUACGGAACG | ≤ 0.5
GUUCCGUUGGCGUAAUGGUAACGCGUCUCCCUCCUAAAGAGAAGACUGCGGGUUCAAGUCCCGUACGGAUCG | 0.7
GUUCCGUUGGCGUAAUGGUAACGCGUCUCCCUCCUAAAGAGAAGACUGCGGGUUCGACUCCCGUACGGAACG | 1
GUUCCGUUGGCGUAAUGGUAACGCGUCUCCCUCCUAAAGAGAAGACUGCGGGUUCGAGUCCCGUACAGAACG | 0.881
GUUCCGUUGGCGUAAUGGUAACGCGUCUCCCUCCUAAAGAGAAGACUGCGGGUUCGAGUCCCGUACGAAACG | 0.718
GUUCCGUUGGCGUAAUGGUAACGCGUCUCCCUCCUAAAGAGAAGACUGCGGGUUCGAGUCCCGUACGCAACG | 0.823
GUUCCGUUGGCGUAAUGGUAACGCGUCUCCCUCCUAAAGAGAAGACAGCGGGUUGGAGUCCCGUACGGAACG | 0.658
GUUCCGUUGGCGUAAUGGUAACGCGUCUCCCUCCUAAAGAGAAGACAGCGGGUUGGAGUCUCGUACGGAACG | 0.718
GUUCCGUUGGCGUAAUGGUAACGCGUCUCCCUCCUAAAGAGAAGACUGCGGGUACGCGUCCCGUACGGAACG | 0.551
GUUCCGUUGGCGUAAUGGUAACGCGUCUCCCUCCUAAAGAGAAGACUGCGGGUCCGAGUCCCGUACGGAACG | 0.72
GUUCCGUUGGCGUAAUGGUAACGCGUCUCCCUCCUAAAGAGAAGACUGCGGGUUCGAGGCCCGUACGGAACG | 0.705
GUUCCGUUGGCGUAAUGGUAACGCGUCUCCCUCCUAAAGAGAAGACUGCGGGUUCGAGGCCCGUACGGGACG | ≤ 0.5
GUUCCGUUGGCGUAAUGGUAACGCGUCUCCCUCCUAACGCGAAGACUGCGGGUUCGAGUCCCGUACGGAACG | 1.02
GUUCCGUUGGCGUAAUGGUAACGCGUCUCCCUCCUAACGUGAAGACUGCGGGUUCGAGUCGCGUACGGAACG | ≤ 0.5
GUUCCGUUGGCGUAAUGGUAACGCGUCUCCCUCCUAACGAGCAGACUGCGGGUUCGAGUCCCGUCCGGAACG | ≤ 0.5
GUUCCGUUGGCGUAAUGGUAACGCGUCUCCCUCCUAACGAGGGGACUGCGGGUUCGAGUCCCGUACGGAACG | ≤ 0.5
GUUCCGUUGGCGUAAUGGUAACGCGUCUCCCUCCUAACGAGGAGACUGCGGGUUCGAGUCCCGUACGGACCG | ≤ 0.5

Variant | yeast fitness
GUUCCGUUGGCGUAAUGGUAACGCGUCUCCCUCCUAACGAGAAGCCUGCGGGUUCGCGUCCCGUACGGAUCG | ≤ 0.5
GUUCCGUUGGCGUAAUGGUAACGCGUCUCCCUCCUAACGAGAAGUCUGCGGGUUCGAGUCCCGUACGGAACG | 0.599
GUUCCGUUGGCGUAAUGGUAACGCGUCUCCCUCCUAACGAGAAGUCUGCGGGUUCGAGUCCCCUAGGGAACG | ≤ 0.5
GUUCCGUUGGCGUAAUGGUAACGCGUCUCCCUCCUAACGAGAAGUCUGCGGGUACGAGUCUCGUACGGAACG | ≤ 0.5
GUUCCGUUGGCGUAAUGGUAACGCGUCUCCCUCCUAACGAGAAGACUGCGGGUUCGAGUCCCGUCCGGAACG | 0.578
GUUCCGUUGGCGUAAUGGUAACGCGUCUCCCUCCUAACGAGAAGACUGCGGGUUCGAGUCCCGUUCGGAACG | 0.723
GUUCCGUUGGCGUAAUGGUAACGCGUCUCCCUCCUAACGAGAAGACUGCGGGUUCGAGUCCCGUUUGGAACG | 0.657
GUUCCGUUGGCGUAAUGGUAACGCGUCUCCCUCCUAACGAGAAGACUGCGGGUUCGAGUCCCGUACGGUCCG | 0.557
GUUCCGUUGGCGUAAUGGUAACGCGUCUCCCUCCUAACGAGAAGACUGCGGGUUCGAGUCCCGUACGGAGCG | 0.756
GUUCCGUUGGCGUAAUGGUAACGCGUCUCCCUCCUAACGAGAAGAAUGCGGGUUCGAGCCCCGUACGAAACG | ≤ 0.5
GUUCCGUUGGCGUAAUGGUAACGCGUCUCCCUCCUAACGAGAAGAGUGGGCGUUCGAGUCUCGUACGGAACG | 0.593
GUUCCGUUGGCGUAAUGGUAACGCGUCUCCCUCCUAACGAGAAGAGUGCGCGUUCGCGUCUCGUACGGAACG | ≤ 0.5
GUUCCGUUGGCGUAAUGGUAACGCGUCUCCCUCCUAACGAGAAGACUGGGGGUUCGAGUCCCGUACGGAACG | 0.743
GUUCCGUUGGCGUAAUGGUAACGCGUCUCCCUCCUAACGAGAAGACUGUGGGUACGAGUCCCGUCCGGAACG | ≤ 0.5
GUUCCGUUGGCGUAAUGGUAACGCGUCUCCCUCCUAACGAGAAGACUGCGGGUUAGAGUCCCGUACGGAACG | 0.508
GUUCCGUUGGCGUAAUGGUAACGCGUCUCCCUCCUAACGAGAAGACUGCGGGUUCGAGUACCGUACGGAGCG | 0.582
GUUCCGUUGGCGUAAUGGUAACGCGUCUCCCUCCUAACGAGAAGACUGCGGGUUCGAGUGCCGUACGGAACG | 0.567
GUUCCGUUGGCGUAAUGGUAACGCGUCUCCCUCCUAACGAGAAGACUGCGGGUUCGAGUUCCGUACGGAACG | 0.571
GUUCCGUUGGCGUAAUGGUAACGCGUCUCCCUCCUAACGAGAAGACUGCGGGUUCGAGUCUCGUACGGAACG | 0.646
GUUCCGUUGGCGUAAUGGUAACGCGUCUCCCUCCUAACGAGAAGACUGCGGGUUCGAGUCCAGUACCGAACG | ≤ 0.5
GUUCCGUUGGCGUAAUGGUAACGCGUCUCCCUCCUAACGAGAAGACUGCGGGUUCGAGUCCUGUACGGAACG | 0.687
GUUCCGUUGGCGUAAUGGUAACGCGUCUCCCUCCUAACAAGACGACUGCGGGUUCGAGUGCCGUCCGGAACG | 0.518
GUUCCGUUGGCGUAAUGGUAACGCGUCUCCCUCCUAACGAAAAGACUGCGGGUUUGAGUCCCGUACCGAACG | ≤ 0.5
GUUCCGUUGGCGUAAUGGUAACGCGUCUCCCUCCUAACGACAAGACUGCGGGUUCGAGUCUCGUACGGAACG | ≤ 0.5
GUUCCGUUGGCGUAAUGGUAACGCGUCUCCCUCCUAACGACAAGACUGCGGGUUCGAGUCCCGUAUGGAACG | ≤ 0.5
